Measurements from ChEMBL document CHEMBL1125042, “Hypolipidemic activity of rifamycin derivatives” (J Med Chem, 1990).
Values after ≈ are worked out from the molar mass of the structure shown.

Columns and labels:
[1] = system: Rattus norvegicus; assay: Tested for hypolipidemic activity in male rats, cholesterol was determined in serum at 10 mg/kg; assay type: functional
How it was run: (§1)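 Groups of eight male Wistar rats (200–230 g) dosed orally in PEG 400, either daily for 7 days (killed 24 h after the last dose) or for 4 days with a second dose on day 4 (killed 16 h later). Fasted 16 h. Paired sera pooled, lipoproteins separated by ultracentrifugation (1.006 and 1.040 g/cm³), HDL taken as the infranatant. Cholesterol measured enzymatically; % vs vehicle, mean ± SEM of four pools.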

[2] = system: Rattus norvegicus; assay: Hypolipidemic activity was determined in male rats, and high-density lipoprotein level was determined at 10 mg/kg; assay type: functional
How it was run: (§2)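 Male Wistar rats (200–230 g), eight per group, were dosed orally in PEG 400 at 8 a.m. for 4 days, plus a second dose at 4 p.m. on day 4. Rats were fasted 16 h and killed 16 h after the last dose. Sera from pairs of rats were pooled. LDL (up to 1.040 g/cm³) was separated by ultracentrifugation and the HDL infranatant taken. Cholesterol was measured enzymatically. Results are % versus vehicle control, mean ± SEM of four pools, Student's t test.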

[3] = system: Rattus norvegicus; assay: Hypolipidemic activity was determined in male rats, and low-density lipoprotein level was determined at 10 mg/kg; assay type: functional; how it was run: as §2
[4] = system: Staphylococcus aureus; assay: Antibacterial activity against Staphylococcus aureus 10B; assay type: functional
How it was run: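 Agar dilution on DST agar with 2-fold drug dilutions. Inoculum of 10⁴ viable S. aureus 10B was taken from liquid-nitrogen stock, thawed 30 min and not subcultured. It was applied by multipoint replicator and incubated overnight at 37 °C. MIC is the lowest concentration inhibiting growth relative to control cultures.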

[5] = Inhibitory activity against RNA polymerase was determined; design: species or system Escherichia coli
How it was run: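 E. coli DNA-dependent RNA polymerase inhibition measured in vitro on ether-extracted, permeabilized E. coli cells.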

[6] = system: Rattus norvegicus; assay: Tested for hypolipidemic activity in male rats, cholesterol was determined in serum at 20 mg/kg; assay type: functional; how it was run: as §1
[7] = system: Rattus norvegicus; assay: Hypolipidemic activity was determined in male rats, and high-density lipoprotein level was determined at 20 mg/kg; assay type: functional; how it was run: as §2
[8] = system: Rattus norvegicus; assay: Hypolipidemic activity was determined in male rats, and low-density lipoprotein level was determined at 20 mg/kg; assay type: functional; how it was run: as §2
[9] = system: Rattus norvegicus; assay: Hypolipidemic activity was determined by measuring the % serum HDL in hypercholesterolemic RICO rat at a dose of 10 mg/kg; assay type: functional, organism-based; design: dose 10 mg/kg
How it was run: (§3)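 Genetically hypercholesterolemic RICO rats (Tif:RAI,f,SPF) were dosed orally for 7 days. Sera were collected after a 16 h fast and pooled in pairs. LDL (1.006–1.040 g/cm³) and HDL infranatant were separated by ultracentrifugation. Cholesterol and triglycerides were measured enzymatically. Results are % change versus vehicle control, mean ± SEM of four pools.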

[10] = system: Rattus norvegicus; assay: Hypolipidemic activity was determined by measuring the % serum HDL in hypercholesterolemic RICO rat at a dose of 3 mg/kg; assay type: functional, organism-based; design: dose 3 mg/kg; how it was run: as §3
[11] = system: Rattus norvegicus; assay: Hypolipidemic activity was determined by measuring the % serum HDL in hypercholesterolemic RICO rat at a dose of 30 mg/kg; assay type: functional, organism-based; design: dose 30 mg/kg; how it was run: as §3
[12] = system: Rattus norvegicus; assay: Hypolipidemic activity was determined by measuring the % serum HDL in normal rat at a dose of 1 mg/kg; assay type: functional, organism-based; design: dose 1 mg/kg
How it was run: (§4)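 Normal male Wistar rats (200–230 g), eight per group, were dosed orally in PEG 400 once daily for 7 days. They were fasted 16 h and killed 24 h after the last dose. Serum from pairs was pooled and LDL/HDL fractions were ultracentrifuged. Cholesterol and triglycerides were measured enzymatically. Results are % versus vehicle control, mean ± SEM of four pools, Student's t test.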

[13] = system: Rattus norvegicus; assay: Hypolipidemic activity was determined by measuring the % serum HDL in normal rat at a dose of 3 mg/kg; assay type: functional, organism-based; design: dose 3 mg/kg; how it was run: as §4
[14] = system: Rattus norvegicus; assay: Hypolipidemic activity was determined by measuring the % serum HDL in normal rat at a dose of 30 mg/kg; assay type: functional, organism-based; design: dose 30 mg/kg; how it was run: as §4
[15] = system: Rattus norvegicus; assay: Hypolipidemic activity was determined by measuring the % serum cholesterol in hypercholesterolemic RICO rat at a dose of 10 mg/kg; assay type: functional, organism-based; design: dose 10 mg/kg; how it was run: as §3
[16] = system: Rattus norvegicus; assay: Hypolipidemic activity was determined by measuring the % serum cholesterol in hypercholesterolemic RICO rat at a dose of 3 mg/kg; assay type: functional, organism-based; design: dose 3 mg/kg; how it was run: as §3
[17] = system: Rattus norvegicus; assay: Hypolipidemic activity was determined by measuring the % serum cholesterol in hypercholesterolemic RICO rat at a dose of 30 mg/kg; assay type: functional, organism-based; design: dose 30 mg/kg; how it was run: as §3
[18] = system: Rattus norvegicus; assay: Hypolipidemic activity was determined by measuring the % serum cholesterol in normal rat at a dose of 1 mg/kg; assay type: functional, organism-based; design: dose 1 mg/kg; how it was run: as §4
[19] = system: Rattus norvegicus; assay: Hypolipidemic activity was determined by measuring the % serum cholesterol in normal rat at a dose of 10 mg/kg; assay type: functional, organism-based; design: dose 10 mg/kg; how it was run: as §4
[20] = system: Rattus norvegicus; assay: Hypolipidemic activity was determined by measuring the % serum cholesterol in normal rat at a dose of 3 mg/kg; assay type: functional, organism-based; design: dose 3 mg/kg; how it was run: as §4
[21] = system: Rattus norvegicus; assay: Hypolipidemic activity was determined by measuring the % serum cholesterol in normal rat at a dose of 30 mg/kg; assay type: functional, organism-based; design: dose 30 mg/kg; how it was run: as §4
[22] = system: Rattus norvegicus; assay: Hypolipidemic activity was determined by measuring the % serum LDL-cholesterol in hypercholesterolemic RICO rat at a dose of 10 mg/kg; assay type: functional, organism-based; design: dose 10 mg/kg; how it was run: as §3
[23] = system: Rattus norvegicus; assay: Hypolipidemic activity was determined by measuring the % serum LDL-cholesterol in hypercholesterolemic RICO rat at a dose of 3 mg/kg; assay type: functional, organism-based; design: dose 3 mg/kg; how it was run: as §3
[24] = system: Rattus norvegicus; assay: Hypolipidemic activity was determined by measuring the % serum LDL-cholesterol in hypercholesterolemic RICO rat at a dose of 30 mg/kg; assay type: functional, organism-based; design: dose 30 mg/kg; how it was run: as §3
[25] = system: Rattus norvegicus; assay: Hypolipidemic activity was determined by measuring the % serum LDL in normal rat at a dose of 1 mg/kg; assay type: functional, organism-based; design: dose 1 mg/kg; how it was run: as §4
[26] = system: Rattus norvegicus; assay: Hypolipidemic activity was determined by measuring the % serum LDL in normal rat at a dose of 10 mg/kg; assay type: functional, organism-based; design: dose 10 mg/kg; how it was run: as §4
[27] = system: Rattus norvegicus; assay: Hypolipidemic activity was determined by measuring the % serum LDL in normal rat at a dose of 3 mg/kg; assay type: functional, organism-based; design: dose 3 mg/kg; how it was run: as §4
[28] = system: Rattus norvegicus; assay: Hypolipidemic activity was determined by measuring the % serum LDL in normal rat at a dose of 30 mg/kg; assay type: functional, organism-based; design: dose 30 mg/kg; how it was run: as §4
[29] = system: Rattus norvegicus; assay: Hypolipidemic activity was determined by measuring the % serum triglycerides in normal rat at a dose of 3 mg/kg; assay type: functional, organism-based; design: dose 3 mg/kg; how it was run: as §4
[30] = system: Rattus norvegicus; assay: Hypolipidemic activity was determined by measuring the % serum triglycerides in normal rat at a dose of 30 mg/kg; assay type: functional, organism-based; design: dose 30 mg/kg; how it was run: as §4
[31] = system: Rattus norvegicus; assay: Hypolipidemic activity was determined by measuring the % serum triglycerides in hypercholesterolemic RICO rat at a dose of 10 mg/kg; assay type: functional, organism-based; design: dose 10 mg/kg; how it was run: as §3
[32] = system: Rattus norvegicus; assay: Hypolipidemic activity was determined by measuring the % serum triglycerides in hypercholesterolemic RICO rat at a dose of 3 mg/kg; assay type: functional, organism-based; design: dose 3 mg/kg; how it was run: as §3
[33] = system: Rattus norvegicus; assay: Hypolipidemic activity was determined by measuring the % serum triglycerides in hypercholesterolemic RICO rat at a dose of 30 mg/kg; assay type: functional, organism-based; design: dose 30 mg/kg; how it was run: as §3
[34] = system: Rattus norvegicus; assay: Hypolipidemic activity was determined by measuring the % serum triglycerides in normal rat at a dose of 1 mg/kg; assay type: functional, organism-based; design: dose 1 mg/kg; how it was run: as §4
[35] = system: Rattus norvegicus; assay: Hypolipidemic activity was determined by measuring the % serum triglycerides in normal rat at a dose of 10 mg/kg; assay type: functional, organism-based; design: dose 10 mg/kg; how it was run: as §4
[36] = system: Rattus norvegicus; assay: Hypolipidemic activity was determined by measuring the % serum HDL in normal rat at a dose of 10 mg/kg; assay type: functional, organism-based; design: dose 10 mg/kg; how it was run: as §4

COC1/C=C/OC2(C)Oc3c(C)c(O)c4c(O)c(c(N5CCN(Cc6c(C)cc(C)cc6C)CC5)c(O)c4c3C2=O)NC(=O)/C(C)=C\C=C\C(C)C2OC(C)(C)OC(C2C)C(C)C(OC(C)=O)C1C (configuration not stated)
Activity [1]: -14%
Activity [2]: -27%
Activity [3]: -6%
MIC [4]: 8 µg/mL (≈ 8.38 µM)

COC1CCOC2(C)Oc3c(C)c(O)c4c(O)c(c(N5CCN(Cc6c(C)cc(C)cc6C)CC5)c(O)c4c3C2=O)NC(=O)C(C)CCCC(C)C(O)C(C)C(O)C(C)C(OC(C)=O)C1C (configuration not stated)
Activity [1]: -30%
Activity [2]: -27%
Activity [3]: -32%
IC50 [5]: 8 µg/mL (≈ 8.69 µM)
MIC [4]: 2 µg/mL (≈ 2.17 µM)

COC1/C=C/OC2(C)Oc3c(C)c(O)c4c(O)c(c(N5CCN(Cc6c(C)cc(C)cc6C)CC5)c(O)c4c3C2=O)NC(=O)/C(C)=C\C=C\C(C)C(O)C(C)C(O)C(C)C(OC(C)=O)C1C (configuration not stated)
Activity [1]: -35%
Activity [6]: -63%
Activity [2]: -38%
Activity [7]: -58%
Activity [3]: -43%
Activity [8]: -79%
IC50 [5]: 0.3 µg/mL (≈ 0.328 µM)
Serum HDL-cholesterol [9]: -30%
Serum HDL-cholesterol [10]: -7%
Serum HDL-cholesterol [11]: -72%
Serum HDL-cholesterol [12]: -8%
Serum HDL-cholesterol [13]: -14%
Serum HDL-cholesterol [14]: -69%
Serum cholesterol [15]: -30%
Serum cholesterol [16]: -8%
Serum cholesterol [17]: -65%
Serum cholesterol [18]: 0%
Serum cholesterol [19]: -42%
Serum cholesterol [20]: -11%
Serum cholesterol [21]: -72%
Serum LDL-cholesterol [22]: -42%
Serum LDL-cholesterol [23]: -29%
Serum LDL-cholesterol [24]: -68%
Serum LDL-cholesterol [25]: -11%
Serum LDL-cholesterol [26]: -53%
Serum LDL-cholesterol [27]: -28%
Serum LDL-cholesterol [28]: -64%
Serum triglyceride [29]: -3%
Serum triglyceride [30]: -50%
Serum triglyceride [31]: -17%
Serum triglyceride [32]: 8%
Serum triglyceride [33]: -55%
Serum triglyceride [34]: 11%
Serum triglyceride [35]: -18%
MIC [4]: 0.01 µg/mL (≈ 0.0109 µM)
Serum HDL-cholesterol [36]: -46%

COC1/C=C/OC2(C)Oc3c(C)c(O)c4c(O)c(c(N5CCC(C(N)=O)CC5)c(O)c4c3C2=O)NC(=O)/C(C)=C\C=C\C(C)C(O)C(C)C(O)C(C)C(OC(C)=O)C1C (configuration not stated)
Activity [6]: -9%
Activity [7]: -6%
Activity [8]: 11%
MIC [4]: < 0.1 µg/mL

COC1/C=C/OC2(C)Oc3c(C)c(OC(=O)C(C)(C)C)c4c(c3C2=O)C(=O)C(N2CCN(Cc3c(C)cc(C)cc3C)CC2)=C(NC(=O)/C(C)=C\C=C\C(C)C(O)C(C)C(O)C(C)C(OC(C)=O)C1C)C4=O (configuration not stated)
Activity [6]: -48%
Activity [7]: -53%
Activity [8]: -32%
MIC [4]: 0.5 µg/mL (≈ 0.502 µM)

COC1/C=C/OC2(C)Oc3c(C)c(O)c4c(O)c(c(N5CCCCC5)c(O)c4c3C2=O)NC(=O)/C(C)=C\C=C\C(C)C(O)C(C)C(O)C(C)C(OC(C)=O)C1C (configuration not stated)
Activity [6]: -32%
Activity [7]: -36%
Activity [8]: -19%
MIC [4]: < 0.1 µg/mL
